Experimental data: ChEMBL document CHEMBL1156652, “Antiurolithic effect of lupeol and lupeol linoleate in experimental hyperoxaluria” (J Nat Prod, 2008)
The source made the active and inactive calls.

Tests used:
Rattus norvegicus [1] = assay: Effect on xanthine oxidase activity in liver of Wistar rat assessed per mg of protein at 50 mg/kg/day, po for 28 days; format: functional
Method in brief: (§1)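 Normal male Wistar rats, no ethylene glycol, given oral dosing at 50 mg/kg body wt/day for 28 days. Liver and kidney homogenized 10% in ice-cold 0.01 M Tris-HCl pH 7.4. LDH assayed with glyoxylate as substrate; GAO and XO by published methods. Mean ± SEM, 6 rats/group.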

Rattus norvegicus [2] = assay: Reduction of glycolic acid oxidase activity in liver of ethylene glycol-induced hyperoxaluria Wistar rat model assessed per mg of protein at 50 mg/kg/day, po for 28 days; format: functional
Method in brief: (§2)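 Hyperoxaluria produced with 0.75% ethylene glycol in drinking water for 28 days, with concurrent oral dosing at 50 mg/kg body wt/day. Liver and kidney homogenized 10% in ice-cold 0.01 M Tris-HCl pH 7.4. LDH assayed with glyoxylate as substrate; GAO and XO by published methods. Mean ± SEM, 6 rats/group.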

Rattus norvegicus [3] = assay: Reduction of lactate dehydrogenase activity in kidney of ethylene glycol-induced hyperoxaluria Wistar rat model assessed per mg of protein at 50 mg/kg/day, po for 28 days; format: functional; method in brief: as §2
Rattus norvegicus [4] = assay: Increase in glutathione peroxidase activity in kidney of ethylene glycol-induced hyperoxaluria Wistar rat model assessed per mg of protein at 50 mg/kg/day, po for 28 days; format: functional
Method in brief: (§3)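 Ethylene glycol-hyperoxaluric male Wistar rats (0.75% in drinking water, 28 days), co-dosed orally at 50 mg/kg body wt/day. Kidney homogenate, 10% in 0.01 M Tris-HCl pH 7.4. SOD unit defined as 50% inhibition of pyrogallol autoxidation; CAT as µmol H2O2 utilized/min. GSH, vitamins C and E as µg/mg protein. Mean ± SEM, 6 rats/group.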

Rattus norvegicus [5] = assay: Reduction in ascorbate-induced lipid peroxidation levels in kidney of ethylene glycol-induced hyperoxaluria Wistar rat model assessed as malondialdehyde release per mg of protein at 50 mg/kg/day, po for 28 days; format: functional
Method in brief: (§4)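 Male Wistar rats given 0.75% ethylene glycol in drinking water for 28 days, with drug orally at 50 mg/kg body wt/day throughout. Kidney homogenized 10% in ice-cold 0.01 M Tris-HCl, pH 7.4. Lipid peroxidation read as malondialdehyde released, with 10 mM ferrous sulfate or 0.2 mM ascorbate as inducer. Mean ± SEM, 6 rats/group.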

Rattus norvegicus [6] = assay: Effect on ascorbate-induced lipid peroxidation levels in kidney of Wistar rat assessed as malondialdehyde release per mg of protein at 50 mg/kg/day, po for 28 days; format: functional
Method in brief: (§5)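 Normal male Wistar rats (120 ± 20 g), no ethylene glycol, given drug orally at 50 mg/kg body wt/day for 28 days. Kidney homogenized 10% in ice-cold 0.01 M Tris-HCl, pH 7.4. Lipid peroxidation read as malondialdehyde released, with 10 mM ferrous sulfate or 0.2 mM ascorbate as inducer. Mean ± SEM, 6 rats/group.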

Rattus norvegicus [7] = assay: Reduction of xanthine oxidase activity in liver of ethylene glycol-induced hyperoxaluria Wistar rat model assessed per mg of protein at 50 mg/kg/day, po for 28 days; format: functional; method in brief: as §2
Rattus norvegicus [8] = assay: Effect on renal alkaline phosphatase activity in Wistar rat assessed per mg of protein at 50 mg/kg/day, po for 28 days; format: functional
Method in brief: (§6)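 Normal male Wistar rats, no ethylene glycol, dosed orally at 50 mg/kg body wt/day for 28 days. Kidney homogenate in 0.01 M Tris-HCl pH 7.4. ALP read as phenol liberated from disodium phenyl phosphate, Folin colour at alkaline pH; γ-GT as p-nitroaniline liberated/min/mg protein. Mean ± SEM, 6 rats/group.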

Rattus norvegicus [9] = assay: Effect on xanthine oxidase activity in kidney of Wistar rat assessed per mg of protein at 50 mg/kg/day, po for 28 days; format: functional; method in brief: as §1
Rattus norvegicus [10] = assay: Effect on glutathione peroxidase activity in kidney of Wistar rat assessed per mg of protein at 50 mg/kg/day, po for 28 days; format: functional
Method in brief: (§7)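 Normal male Wistar rats, no ethylene glycol, dosed orally at 50 mg/kg body wt/day for 28 days. Kidney homogenate, 10% in 0.01 M Tris-HCl pH 7.4. SOD unit defined as 50% inhibition of pyrogallol autoxidation; CAT as µmol H2O2 utilized/min. GSH, vitamins C and E as µg/mg protein. Protein by Lowry. Mean ± SEM, 6 rats/group.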

Rattus norvegicus [11] = assay: Effect on catalase activity in kidney of Wistar rat assessed per mg of protein at 50 mg/kg/day, po for 28 days; format: functional; method in brief: as §7
Rattus norvegicus [12] = assay: Nephrotoxicity in Wistar rat at 50 mg/kg/day, po for 28 days; format: toxicity, organism-based; set-up: route oral; settings: in vivo, 672 h
Method in brief: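 Male Wistar rats (120 ± 20 g), six per group, dosed orally once daily for 28 days, alone or alongside 0.75% ethylene glycol in drinking water to induce hyperoxaluria. After decapitation, kidneys were homogenized (10%) in ice-cold 0.01 M Tris-HCl pH 7.4 for ALP and γ-GT assays, or formalin-fixed, H&E-stained and examined by light microscopy. Data reported as mean ± SEM.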

Rattus norvegicus [13] = assay: Effect on vitamin C level in kidney of Wistar rat assessed per mg of protein at 50 mg/kg/day, po for 28 days; format: functional; method in brief: as §7
Rattus norvegicus [14] = assay: Protective effect in kidney of ethylene glycol-induced hyperoxaluria Wistar rat model assessed as normal glomerulus/tubule at 50 mg/kg/day, po for 28 days; format: functional, organism-based
Method in brief: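 Hyperoxaluria induced with 0.75% ethylene glycol in drinking water for 28 days, with concurrent oral dosing at 50 mg/kg body wt/day. Kidney portions fixed in 10% formalin, stained with hematoxylin and eosin, and examined by light microscopy for glomeruli, tubules, crystal deposits and infiltration.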

Rattus norvegicus [15] = assay: Reduction of lactate dehydrogenase activity in liver of ethylene glycol-induced hyperoxaluria Wistar rat model assessed per mg of protein at 50 mg/kg/day, po for 28 days; format: functional; method in brief: as §2
Rattus norvegicus [16] = assay: Effect on vitamin E level in kidney of Wistar rat assessed per mg of protein at 50 mg/kg/day, po for 28 days; format: functional; method in brief: as §7
Rattus norvegicus [17] = assay: Increase in vitamin E level in kidney of ethylene glycol-induced hyperoxaluria Wistar rat model assessed per mg of protein at 50 mg/kg/day, po for 28 days; format: functional; method in brief: as §3
Rattus norvegicus [18] = assay: Increase in superoxide dismutase activity in kidney of ethylene glycol-induced hyperoxaluria Wistar rat model assessed per mg of protein at 50 mg/kg/day, po for 28 days; format: functional; method in brief: as §3
Rattus norvegicus [19] = assay: Reduction of xanthine oxidase activity in kidney of ethylene glycol-induced hyperoxaluria Wistar rat model assessed per mg of protein at 50 mg/kg/day, po for 28 days; format: functional; method in brief: as §2
Rattus norvegicus [20] = assay: Effect on superoxide dismutase activity in kidney of Wistar rat assessed per mg of protein at 50 mg/kg/day, po for 28 days; format: functional; method in brief: as §7
Rattus norvegicus [21] = assay: Increase in vitamin C level in kidney of ethylene glycol-induced hyperoxaluria Wistar rat model assessed per mg of protein at 50 mg/kg/day, po for 28 days; format: functional; method in brief: as §3
Rattus norvegicus [22] = assay: Renoprotective effect in ethylene glycol-hyperoxaluria Wistar rat model assessed as increase in renal alkaline phosphatase activity per mg of protein at 50 mg/kg/day, po for 28 days; format: functional
Method in brief: as §6, with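 “Ethylene glycol given at 0.75% in drinking water for 28 days to” for “Normal”, “with concurrent oral dosing” for “no ethylene glycol, dosed orally”, “wt/day.” for “wt/day for 28 days.”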

Rattus norvegicus [23] = assay: Increase in glutathione level in kidney of ethylene glycol-induced hyperoxaluria Wistar rat model assessed per mg of protein at 50 mg/kg/day, po for 28 days; format: functional; method in brief: as §3
Rattus norvegicus [24] = assay: Effect on ferrous sulfate-induced lipid peroxidation levels in kidney of Wistar rat assessed as malondialdehyde release per mg of protein at 50 mg/kg/day, po for 28 days; format: functional; method in brief: as §5
Rattus norvegicus [25] = assay: Effect on glutathione level in kidney of Wistar rat assessed per mg of protein at 50 mg/kg/day, po for 28 days; format: functional; method in brief: as §7
Rattus norvegicus [26] = assay: Effect on renal gamma glutamyl transferase activity in Wistar rat assessed mg of protein at 50 mg/kg/day, po for 28 days; format: functional; method in brief: as §6
Rattus norvegicus [27] = assay: Effect on lactate dehydrogenase activity in kidney of Wistar rat assessed per mg of protein at 50 mg/kg/day, po for 28 days; format: functional; method in brief: as §1
Rattus norvegicus [28] = assay: Renoprotective effect in ethylene glycol-hyperoxaluria Wistar rat model assessed as increase in renal gamma glutamyl transferase activity mg of protein at 50 mg/kg/day, po for 28 days; format: functional
Method in brief: as §6, with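 “Ethylene glycol given at 0.75% in drinking water for 28 days to” for “Normal”, “with concurrent oral dosing” for “no ethylene glycol, dosed orally”, “wt/day.” for “wt/day for 28 days.”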

Rattus norvegicus [29] = assay: Effect on glycolic acid oxidase activity in liver of Wistar rat assessed per mg of protein at 50 mg/kg/day, po for 28 days; format: functional; method in brief: as §1
Rattus norvegicus [30] = assay: Effect on lactate dehydrogenase activity in liver of Wistar rat assessed per mg of protein at 50 mg/kg/day, po for 28 days; format: functional; method in brief: as §1
Rattus norvegicus [31] = assay: Reduction in ferrous sulfate-induced lipid peroxidation levels in kidney of ethylene glycol-induced hyperoxaluria Wistar rat model assessed as malondialdehyde release per mg of protein at 50 mg/kg/day, po for 28 days; format: functional; method in brief: as §4
Rattus norvegicus [32] = assay: Increase in catalase activity in kidney of ethylene glycol-induced hyperoxaluria Wistar rat model assessed per mg of protein at 50 mg/kg/day, po for 28 days; format: functional; method in brief: as §3

| SMILES | Activity (Rattus norvegicus [1]) | Activity (Rattus norvegicus [2]) [nmol] | Activity (Rattus norvegicus [3]) | Activity (Rattus norvegicus [4]) [µg/min] | Activity (Rattus norvegicus [5]) [nmol] | Activity (Rattus norvegicus [6]) [nmol] | Activity (Rattus norvegicus [7]) | Activity (Rattus norvegicus [8]) [µmol/min] | Activity (Rattus norvegicus [9]) | Activity (Rattus norvegicus [10]) [µg/min] | Activity (Rattus norvegicus [11]) [µmol/min] | Activity (Rattus norvegicus [12]) | Activity (Rattus norvegicus [13]) [µg] | Activity (Rattus norvegicus [14]) | Activity (Rattus norvegicus [15]) | Activity (Rattus norvegicus [16]) [µg] | Activity (Rattus norvegicus [17]) [µg] | Activity (Rattus norvegicus [18]) | Activity (Rattus norvegicus [19]) | Activity (Rattus norvegicus [20]) | other results |
| --- | --- | --- | --- | --- | --- | --- | --- | --- | --- | --- | --- | --- | --- | --- | --- | --- | --- | --- | --- | --- | --- |
| C=C(C)[C@@H]1CC[C@]2(C)CC[C@]3(C)C(CC[C@@H]4[C@@]5(C)CC[C@H](OC(=O)CCCCCCC/C=C/C/C=C/CCCCC)C(C)(C)[C@@H]5CC[C@]43C)[C@@H]12 (some centres undefined) [LUPEOL LINOLEATE] | 1.28 | 3.12 | 2.26 | 8.01 | 4.95 | 4.45 | 1.39 | 1.68 | 0.9 | 8.32 | 164.9 | Non-toxic | 1.89 | Active | 2.39 | 1.06 | 0.97 | 4.82 | 0.97 | 5 | Activity (Rattus norvegicus [21]): 1.74 µg; Activity (Rattus norvegicus [22]): 1.65 µmol/min; Activity (Rattus norvegicus [23]): 4.59 µg; Activity (Rattus norvegicus [24]): 12.2 nmol; Activity (Rattus norvegicus [25]): 4.76 µg; Activity (Rattus norvegicus [26]): 8.79 nmol/min; Activity (Rattus norvegicus [27]): 2.01; Activity (Rattus norvegicus [28]): 8.62 nmol/min; Activity (Rattus norvegicus [29]): 2.75 nmol; Activity (Rattus norvegicus [30]): 2.33; Activity (Rattus norvegicus [31]): 13.38 nmol; Activity (Rattus norvegicus [32]): 155.3 µmol/min |
| C=C(C)[C@@H]1CC[C@]2(C)CC[C@]3(C)[C@H](CC[C@@H]4[C@@]5(C)CC[C@H](O)C(C)(C)[C@@H]5CC[C@]43C)[C@@H]12 [LUPEOL] | 1.31 | 3.61 | 2.41 | 7.11 | 5.11 | 4.5 | 1.54 | 1.72 | 0.93 | 8.31 | 164.2 | Non-toxic | 1.86 | Active | 2.42 | 1.04 | 0.91 | 4.67 | 1.09 | 5.04 | Activity (Rattus norvegicus [21]): 1.6 µg; Activity (Rattus norvegicus [22]): 1.53 µmol/min; Activity (Rattus norvegicus [23]): 4.27 µg; Activity (Rattus norvegicus [24]): 12.14 nmol; Activity (Rattus norvegicus [25]): 4.75 µg; Activity (Rattus norvegicus [26]): 8.73 nmol/min; Activity (Rattus norvegicus [27]): 2.05; Activity (Rattus norvegicus [28]): 8.28 nmol/min; Activity (Rattus norvegicus [29]): 2.77 nmol; Activity (Rattus norvegicus [30]): 2.35; Activity (Rattus norvegicus [31]): 15.11 nmol; Activity (Rattus norvegicus [32]): 141.6 µmol/min |
